From ChEMBL document CHEMBL1131470, “Inhibition of human O6-alkylguanine-DNA alkyltransferase and potentiation of the cytotoxicity of chloroethylnitrosourea by 4(6)-(benzyloxy)-2,6(4)-diamino-5-(nitro or nitroso)pyrimidine derivatives and analogues” (J Med Chem, 1998)
Blank lines part the entries; values can stand above or below the compound they belong to.

How the values were obtained:
HeLa [1] = assay: The compound was tested for its ability to enhance the cytotoxicity of ACNU toward HeLa S3 cells at 1 uM dose; type: functional, Homo sapiens
Procedure, shortened: (§1)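 HeLa S3 cervical tumour cells (AGAT activity 418 fmol/mg protein) pretreated with test compound for 2 h at 0.01, 0.1, 1 or 10 μM, then exposed to increasing ACNU concentrations. Cytotoxicity measured by a previously reported method. Dose-modifying factor = IC50 for ACNU alone divided by IC50 for compound pretreatment followed by ACNU.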

HeLa [2] = assay: The compound was tested for its ability to enhance the cytotoxicity of ACNU toward HeLa S3 cells at 10 uM dose; type: functional, Homo sapiens
Procedure, shortened: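 HeLa S3 cervical tumour cells (AGAT activity 418 fmol/mg protein) pretreated 2 h with test compound […], then exposed to increasing ACNU concentrations. Dose-modifying factor = IC50 for ACNU alone divided by IC50 for compound pretreatment followed by ACNU.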

HeLa [3] = assay: The compound was tested for its ability to enhance the cytotoxicity of ACNU toward HeLa S3 cells at 0.1 uM dose; type: functional, Homo sapiens; procedure, shortened: as §1
[4] = The compound was tested for its ability to enhance the cytotoxicity of ACNU toward HeLa S3 cells at 10 uM dose; 'b' means toxicity appeared at this dose; type: cell-based; settings: human; procedure, shortened: as §1
HeLa [5] = assay: The compound was tested for its ability to enhance the cytotoxicity of ACNU toward HeLa S3 cells at 0.01 uM dose; type: functional, Homo sapiens; procedure, shortened: as §1
[6] = target: T1, Methylated-DNA--protein-cysteine methyltransferase (Homo sapiens, UniProt P16455); assay: In vitro inhibitory activity against human O6-alkylguanine-DNA alkyltransferase (AGAT)
T1 sequence (P16455 whole entry): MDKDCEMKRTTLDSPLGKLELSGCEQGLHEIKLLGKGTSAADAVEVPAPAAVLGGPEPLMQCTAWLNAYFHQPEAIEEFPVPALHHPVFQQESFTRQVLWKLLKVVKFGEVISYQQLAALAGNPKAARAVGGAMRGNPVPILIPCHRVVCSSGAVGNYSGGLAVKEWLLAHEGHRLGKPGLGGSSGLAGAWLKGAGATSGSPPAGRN

SMILES: Nc1nc(OCc2ccccc2)c2nc[nH]c2n1 [6-O-BENZYLGUANINE]
Dose-modifying factor (HeLa [1]): 4.4
Dose-modifying factor (HeLa [2]): 7.6
Dose-modifying factor (HeLa [3]): 1.3

SMILES: Nc1nc(N)c([N+](=O)[O-])c(OCc2ccc(F)cc2)n1
Dose-modifying factor (HeLa [1]): 5.1
Dose-modifying factor (HeLa [3]): 1.5
Dose-modifying factor [4]: Toxicity appeared at this dose

SMILES: Nc1nc(N)c([N+](=O)[O-])c(OCc2ccccn2)n1
Dose-modifying factor (HeLa [1]): 1
Dose-modifying factor (HeLa [3]): 1
Dose-modifying factor [4]: Toxicity appeared at this dose

SMILES: Nc1nc(N)c([N+](=O)[O-])c(OCc2ccccc2F)n1
Dose-modifying factor (HeLa [1]): 1.1
Dose-modifying factor (HeLa [3]): 1
Dose-modifying factor [4]: Toxicity appeared at this dose

SMILES: Nc1nc(N)c([N+](=O)[O-])c(OCc2cccnc2)n1
Dose-modifying factor (HeLa [1]): 3.6
Dose-modifying factor (HeLa [3]): 1.2
Dose-modifying factor [4]: Toxicity appeared at this dose

IC50 [6]: 0.13 µM
SMILES: Nc1nc(N)c(N=O)c(OCc2ccccc2)n1
Dose-modifying factor (HeLa [1]): 8.8
Dose-modifying factor (HeLa [3]): 4.3
Dose-modifying factor (HeLa [5]): 1.2

SMILES: Nc1nc(N)c(N=O)c(OCc2ccncc2)n1
Dose-modifying factor (HeLa [1]): 7.3
Dose-modifying factor (HeLa [3]): 2.9
Dose-modifying factor (HeLa [5]): 1
Dose-modifying factor [4]: Toxicity appeared at this dose

IC50 [6]: 170 µM
SMILES: Nc1cc(OCc2ccccc2)nc(N)n1
Dose-modifying factor (HeLa [2]): 1

SMILES: Nc1nc(N)c(N=O)c(OCc2ccc(F)cc2)n1
Dose-modifying factor (HeLa [1]): 9.2
Dose-modifying factor (HeLa [3]): 5.8
Dose-modifying factor (HeLa [5]): 1.4
Dose-modifying factor [4]: Toxicity appeared at this dose

SMILES: Nc1nc(N)c([N+](=O)[O-])c(OCc2cccc(F)c2)n1
Dose-modifying factor (HeLa [1]): 4.8
Dose-modifying factor (HeLa [3]): 1.2
Dose-modifying factor [4]: Toxicity appeared at this dose

SMILES: Nc1nc(N)c([N+](=O)[O-])c(OCc2ccncc2)n1
Dose-modifying factor (HeLa [1]): 3.9
Dose-modifying factor (HeLa [3]): 1.2
Dose-modifying factor [4]: Toxicity appeared at this dose

SMILES: Nc1nc(N)c([N+](=O)[O-])c(OCc2ccccc2)n1
Dose-modifying factor (HeLa [1]): 4
Dose-modifying factor (HeLa [3]): 1.2
Dose-modifying factor [4]: Toxicity appeared at this dose
